Holding throughout (format): ADME
Series [1] in a line: Spectral dissociation constant of the compound. To be noted: read-out: Ks. Put shortly:
(§1)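 Type I difference spectra recorded at 350–500 nm in washed liver microsomes from fed, untreated 180–250 g male CD rats, 3 mg protein/mL in 0.15 M KCl-0.05 M Tris. Split-beam cuvettes were warmed to 37 °C for 5 min, then substrate added stepwise to the sample side and buffer to the reference. Ks came from double-reciprocal plots of the 390–420 nm absorbance difference. Triplicate determinations.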

Series [2] is described as follows: Maximum optimal dose expressed as OD max X 10e-(2/3) mg. Put shortly: as §1
Series [3] in a line: Michaelis constant in N-demethylation. Put shortly: (§2)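 Male CD rat hepatic microsomes (1 mg protein/mL) in 0.15 M KCl-0.05 M Tris with 5 mM MgCl2 and an NADPH-generating system (0.33 mM NADP, 5.5 mM glucose 6-phosphate, 0.67 U/mL G6PDH). Incubated in air for 10 min at 37 °C. Formaldehyde measured colorimetrically with acetylacetone at 412 nm, correcting for substrate-free blanks. Km and Vmax taken from triplicates at 11 substrate concentrations.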

Series [4] is described as follows: Michaelis constant in O-dealkylation. The essentials:
(§3)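 Octyl[6-3H]morphine N- and O-dealkylation assayed radiometrically in rat liver microsomes (1 mg protein/mL). Triplicate 20-min incubations used eight substrate concentrations from 0.1 to 1.0 mM. Reactions were stopped with acetone and extracted, then metabolites were located by UV, scraped and counted by scintillation. Km and Vmax came from Lineweaver-Burk plots, averaged over three separate studies.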

Series [5] can be described thus: Vmax value in N-demethylation. Put shortly:
as §2

Series [6] in a line: Vmax value in O-dealkylation. Put shortly:
as §3

Series [7] is described as follows: Rate of ethylmorphine N-demethylase in the presence of various concentrations (uM) at 0 uM concentration. Put shortly:
(§4)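 2 mM 3-O-ethylmorphine was N-demethylated for 10 min at 37 °C by male CD rat liver microsomes (1 mg protein/mL) with an NADPH-generating system, with 0, 20, 200 or 2000 μM added decyl or dodecyl analogue. Formaldehyde was read colorimetrically at 412 nm. Rate is nmol/min/mg protein, from triplicate incubations.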

Series [8] can be described thus: Rate of ethylmorphine N-demethylase in the presence of various concentrations (uM) at 20 uM concentration. Put shortly:
as §4

A short description of series [9]: Rate of ethylmorphine N-demethylase in the presence of various concentrations (uM) at 200 uM concentration. The essentials: as §4
Series [10] can be described thus: Spectral dissociation constant of the compound; ND = no detectable binding spectra. The essentials: as §1
The nature of series [11]: Rate of ethylmorphine N-demethylase in the presence of various concentrations (uM) at 2000 uM concentration. Put shortly: as §4
Series [12] in a line: Maximum optimal dose expressed as OD max X 10e-(2/3) mg; ND = no detectable binding spectra. The essentials:
as §1

SMILES strings stand for the structures. pKd: −log10 of the molar value.

As usually defined, the Km is the substrate concentration at which the rate is half of its maximum. The term Vmax denotes the rate approached at saturating substrate.

`CCCCCOc1ccc2c3c1OC1C(O)C=CC4C(C2)N(C)CCC341.Cl` (configuration not stated): the pKd in [1] was 4.84. In [2], this compound showed an OD max of 2 mg.

With `CCOc1ccc2c3c1OC1C(O)C=CC4C(C2)N(C)CCC341.Cl` (configuration not stated), the Km in series [3] turned out to be 245 µM; in series [4], 55 µM. In [1], the pKd was 4.54. In series [2], this compound displayed an OD max of 1.9 mg. The maximum rate (Vmax) in [5] is 9.31 nM/min; in series [6], 1.86 nM/min.

As to `CCCOc1ccc2c3c1OC1C(O)C=CC4C(C2)N(C)CCC341.Cl` (configuration not stated), the pKd in [1] is 4.55. In [2], the OD max is 1.8 mg.

With `CCCCOc1ccc2c3c1OC1C(O)C=CC4C(C2)N(C)CCC341.Cl` (configuration not stated), the pKd in series [1] was 4.74. The OD max in series [2] amounted to 2.06 mg.

Consider `CCCCCCCCCCCCOc1ccc2c3c1OC1C(O)C=CC4C(C2)N(C)CCC341.Cl` (configuration not stated), for which the Rate in [7] was determined as 8.92 nM/min; in series [8] it was 8.81 nM/min; in series [9] it was 8.98 nM/min; in series [11], 9.06 nM/min. Moreover, in [10], the Ks result is on record as “No detectable binding spectra”. Moreover, the OD max result in series [12] was “No detectable binding spectra”.

For `CCCCCCCCOc1ccc2c3c1OC1C(O)C=CC4C(C2)N(C)CCC341.Cl` (configuration not stated), the Km came to 67 µM in series [3] and 125 µM in series [4]. In series [1], the pKd was 5.06. The compound also displayed an OD max in [2] of 2.1 mg. The Vmax worked out at 1.98 nM/min in [5] and 3.57 nM/min in series [6].

In the case of `CCCCCCOc1ccc2c3c1OC1C(O)C=CC4C(C2)N(C)CCC341.Cl` (configuration not stated), in series [1], the pKd is 4.89. In series [2], this compound had an OD max of 1.9 mg.

For `CCCCCCCCCCOc1ccc2c3c1OC1C(O)C=CC4C(C2)N(C)CCC341.Cl` (configuration not stated), the Rate in [7] is 9.11 nM/min; in series [8], 8.92 nM/min; in series [9], 9.12 nM/min; in series [11] it was 9.22 nM/min. The Ks result in series [10] is recorded as “No detectable binding spectra”. The OD max entry in [12] is given as “No detectable binding spectra”.

Regarding `CCCCCCCCCOc1ccc2c3c1OC1C(O)C=CC4C(C2)N(C)CCC341.Cl` (configuration not stated), in series [1], the pKd is 5.12. For the same compound, in [2], the OD max was 2.15 mg.

For the compound `CCCCCCCOc1ccc2c3c1OC1C(O)C=CC4C(C2)N(C)CCC341.Cl` (configuration not stated), in [1], the pKd is 4.94. Also, in [2], the OD max is 1.8 mg.

In the case of `COc1ccc2c3c1O[C@H]1[C@@H](O)C=C[C@H]4[C@@H](C2)N(C)CC[C@@]341.O=S(=O)(O)O`, in [2], the OD max was 1.85 mg.

The values above are taken from ChEMBL document CHEMBL1122317, “Role of substrate lipophilicity on the N-demethylation and type I binding of 3-O-alkylmorphine analogues” (J Med Chem, 1983).
